The source made the active and inactive calls. No cut-off for these calls is given here.
Assays:
[1] = Cytotoxicity against african green monkey BSC1 cells after 20 hrs WST-1 based assay; type: cell-based, BSC-1; settings: chlorocebus aethiops, read-out: TC50
In short: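 Uninfected BS-C-1 cells in phenol red-free medium, seeded 5000 (20 h), 1000 (3-day) or 200 (5-day) cells/well, exposed next day to compound in two-fold serial dilutions (top 200 µM; 1% DMSO final) at 37°C. WST-1 added 30 min, A450 read. Triplicates; percent cytotoxicity vs DMSO fitted four-parameter sigmoidal for TC50.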

Vaccinia virus [2] = assay: Antiviral activity against Vaccinia virus WR in BSC1 cells assessed as reduction in plaque formation after 20 hrs; type: functional, organism-based; settings: Orthopoxvirus vaccinia, BSC-1, 20 h
Vaccinia virus [3] = assay: Inhibition of Vaccinia virus DNA synthesis in by rapid plate assay; type: functional, organism-based; settings: Orthopoxvirus vaccinia
Vaccinia virus [4] = assay: Antiviral activity against Vaccinia virus WR in BSC1 cells assessed as retention of antiviral potency by measuring exogenous double stranded DNA trapping; type: functional, organism-based; settings: Orthopoxvirus vaccinia, BSC-1
Vaccinia virus [5] = assay: Antiviral activity against Vaccinia virus WR in BSC1 cells assessed as protection from virus-induced lysis of cell monolayer after 20 hrs; type: functional, organism-based; settings: Orthopoxvirus vaccinia, BSC-1, 20 h

CN1CCc2c(-c3cccs3)nc(OCc3ccccc3Br)c(C#N)c2C1
CC50 at 20 h [1]: 82 µM
EC50 (Vaccinia virus [2]): 40 µM
IC50 (Vaccinia virus [3]): 112 µM

CN(C)CC(O)Cn1c2ccc(Cl)cc2c2cc(Cl)ccc21 (centres undefined)
CC50 at 20 h [1]: 17 µM
EC50 (Vaccinia virus [2]): 10 µM
IC50 (Vaccinia virus [3]): 12 µM

CN(C)CCNC(=O)c1cc2c(s1)-c1ccc(Cl)cc1SC2
CC50 at 20 h [1]: 3.9 µM
EC50 (Vaccinia virus [2]): 5 µM
IC50 (Vaccinia virus [3]): 37 µM

COC(=O)C(C(=O)OC)C(Nc1ccccc1)c1ccccc1 (centres undefined)
CC50 at 20 h [1]: > 200 µM
IC50 (Vaccinia virus [3]): 638 µM

CN(C)/C=C/C=C1C(=O)CCCC1=O
CC50 at 20 h [1]: > 200 µM
IC50 (Vaccinia virus [3]): 86 µM

O=C1NC(=S)N(c2ccccc2)C(=O)/C1=C\C=C\c1ccco1
CC50 at 20 h [1]: > 200 µM
EC50 (Vaccinia virus [2]): 50 µM
IC50 (Vaccinia virus [3]): 143 µM

O=C(O)c1ccc2c(c1)NC(=O)C(CSCc1ccccc1Cl)N2 (centres undefined)
CC50 at 20 h [1]: > 200 µM
IC50 (Vaccinia virus [3]): 450 µM

CN(C)CCOC(=O)c1ccc2[nH]c3c(c2c1)CSCC3 [TIPINDOLE]
CC50 at 20 h [1]: > 200 µM
EC50 (Vaccinia virus [2]): 100 µM
IC50 (Vaccinia virus [3]): 115 µM

O=C(O)C1Nc2ccccc2C2C=CCC12 (centres undefined)
CC50 at 20 h [1]: > 200 µM
IC50 (Vaccinia virus [3]): > 400 µM

Cc1nc2ccccc2c2oc(C(=O)NCCN(C)C3CCCCC3)cc12
CC50 at 20 h [1]: 143 µM
Activity (Vaccinia virus [4]): inactive
EC50 (Vaccinia virus [2]): 25 µM
EC50 (Vaccinia virus [5]): 41 µM

CCOC(=O)c1cc(-c2ccccc2)n(-c2ccc(C(=O)O)cc2)c1C
CC50 at 20 h [1]: > 200 µM
EC50 (Vaccinia virus [2]): 100 µM
IC50 (Vaccinia virus [3]): 120 µM

O=C(O)c1cc(Cc2ccc(O)c(C(=O)O)c2)ccc1O
CC50 at 20 h [1]: > 200 µM
IC50 (Vaccinia virus [3]): 51 µM

CC1=NN(c2ccccc2)C(=O)/C1=C\c1cn(CC(O)CN2CCCCC2)c2ccccc12 (centres undefined)
CC50 at 20 h [1]: 79 µM
EC50 (Vaccinia virus [2]): 25 µM
IC50 (Vaccinia virus [3]): 24 µM

CCN1C(=O)/C(=C\C=C\c2ccco2)C(=O)NC1=S
CC50 at 20 h [1]: 72 µM
EC50 (Vaccinia virus [2]): 12 µM
IC50 (Vaccinia virus [3]): 160 µM

Cc1ccc(C)n1-c1cccc(C(=O)O)c1
CC50 at 20 h [1]: > 200 µM
IC50 (Vaccinia virus [3]): 100 µM

COc1ccc2c(C)nc(NC(=N)/N=C(\C)c3ccccc3C(=O)O)nc2c1
CC50 at 20 h [1]: 164 µM
EC50 (Vaccinia virus [2]): 50 µM
IC50 (Vaccinia virus [3]): 13 µM

CC1CCN(CCCNC(=O)c2cc3c(=O)n(C)c4ccccc4c3s2)CC1
CC50 at 20 h [1]: 75 µM
IC50 (Vaccinia virus [3]): 19 µM

CN(C)CCN(C(=O)c1ccco1)c1nc2cc3c(cc2s1)OCO3
CC50 at 20 h [1]: > 200 µM
EC50 (Vaccinia virus [2]): 100 µM
IC50 (Vaccinia virus [3]): 29 µM

COc1ccc2cc3cc(C(=O)NCCN(C)C)oc3nc2c1
CC50 at 20 h [1]: > 200 µM
EC50 (Vaccinia virus [2]): 75 µM

Cc1ccc2oc(=O)c3cc(C(=O)NCCN4CCCCC4C)sc3c2c1 (centres undefined)
CC50 at 20 h [1]: 147 µM
EC50 (Vaccinia virus [2]): 50 µM
IC50 (Vaccinia virus [3]): 25 µM

O=C(O)c1cc(-c2cccs2)nc2ccc(Br)cc12
CC50 at 20 h [1]: > 200 µM
EC50 (Vaccinia virus [2]): 100 µM
IC50 (Vaccinia virus [3]): 63 µM

C[n+]1ccc(/C=C/c2ccc3c(c2)OCO3)c2ccccc21
CC50 at 20 h [1]: > 200 µM
EC50 (Vaccinia virus [2]): 75 µM
IC50 (Vaccinia virus [3]): 24 µM

Nc1[nH]c(=S)sc1C(=O)Nc1nccs1
CC50 at 20 h [1]: > 200 µM
IC50 (Vaccinia virus [3]): 41 µM

CCS(=O)(=O)N1CCN=C1SCc1ccc(Cl)cc1Cl
CC50 at 20 h [1]: 166 µM
Activity (Vaccinia virus [4]): Active
EC50 (Vaccinia virus [2]): 25 µM
EC50 (Vaccinia virus [5]): 90 µM
IC50 (Vaccinia virus [3]): 188 µM

CCN1CCCC1CNC(=O)c1ccc2c(c1)sc1nc(-c3cccc(OC)c3)cn12 (centres undefined)
CC50 at 20 h [1]: 75 µM
EC50 (Vaccinia virus [2]): 50 µM
IC50 (Vaccinia virus [3]): 47 µM

c1ccc(CNc2ccc3c(ccc4c5ccccc5[nH]c34)n2)cc1
CC50 at 20 h [1]: 26 µM
EC50 (Vaccinia virus [2]): 10 µM
IC50 (Vaccinia virus [3]): 114 µM

CN(C)Cc1ccc2ccc3cccc4ccc1c2c34
CC50 at 20 h [1]: 20 µM
Activity (Vaccinia virus [4]): inactive
EC50 (Vaccinia virus [2]): 10 µM
EC50 (Vaccinia virus [5]): 25 µM

N#CC1=C(SCc2ccccc2)SC(c2ccccc2O)NC1=O (centres undefined)
CC50 at 20 h [1]: > 200 µM
EC50 (Vaccinia virus [2]): 150 µM
IC50 (Vaccinia virus [3]): 250 µM

CN1CCN(c2cc(-c3ccc(F)cc3)nc(-c3ccccc3)n2)CC1
CC50 at 20 h [1]: 23 µM
Activity (Vaccinia virus [4]): inactive
EC50 (Vaccinia virus [2]): 6 µM
EC50 (Vaccinia virus [5]): 12 µM

CCN1/C(=C/c2ccc3ccccc3[n+]2CC)Sc2cc(NC(C)=O)ccc21
CC50 at 20 h [1]: > 200 µM
EC50 (Vaccinia virus [2]): 200 µM
IC50 (Vaccinia virus [3]): 15 µM

CCN(CC)Cn1nc2c3c(cccc3c1=O)-c1ccccc1-2
CC50 at 20 h [1]: 133 µM
Activity (Vaccinia virus [4]): inactive
EC50 (Vaccinia virus [2]): 25 µM
EC50 (Vaccinia virus [5]): 14 µM
IC50 (Vaccinia virus [3]): 25 µM

CCN1CCN(CCCNC(=O)c2ccc3c(c2)NC(=O)/C(=C\C(=O)c2ccc(OC)cc2)N3)CC1
CC50 at 20 h [1]: > 200 µM
IC50 (Vaccinia virus [3]): 36 µM

COc1ccc2c(C)nc(N/C(N)=N/C(C)=O)nc2c1
CC50 at 20 h [1]: 90 µM
EC50 (Vaccinia virus [2]): 40 µM
IC50 (Vaccinia virus [3]): 16 µM

Cc1cc(OCC(=O)NC(Cc2c[nH]c3ccccc23)C(=O)O)cc(C)c1Cl (centres undefined)
CC50 at 20 h [1]: > 200 µM
EC50 (Vaccinia virus [2]): 200 µM
IC50 (Vaccinia virus [3]): 73 µM

OCC(O)Cn1c2ccc(Br)cc2c2cc(Br)ccc21 (centres undefined)
CC50 at 20 h [1]: 29 µM
Activity (Vaccinia virus [4]): inactive
EC50 (Vaccinia virus [2]): 10 µM
EC50 (Vaccinia virus [5]): 23 µM

CCN1CCCC1CNC(=O)c1cc2c(=O)n(C)c3ccccc3c2n1C (centres undefined)
CC50 at 20 h [1]: 135 µM
Activity (Vaccinia virus [4]): inactive
EC50 (Vaccinia virus [2]): 100 µM
EC50 (Vaccinia virus [5]): 98 µM

C/N=C1/c2c(C)c3cc(OC)ccc3n2CCN1C
CC50 at 20 h [1]: > 200 µM
EC50 (Vaccinia virus [2]): 75 µM
IC50 (Vaccinia virus [3]): 89 µM

Oc1ccc(C2(c3ccc(O)cc3)CCCC2)cc1
CC50 at 20 h [1]: 35 µM
EC50 (Vaccinia virus [2]): 75 µM
IC50 (Vaccinia virus [3]): 71 µM

O=C(/C=C/c1ccco1)/C=C/c1ccco1
CC50 at 20 h [1]: > 200 µM
EC50 (Vaccinia virus [2]): 75 µM
IC50 (Vaccinia virus [3]): 25 µM

Cc1cc2c(cc3c(=O)n(CC(=O)NCCN4CCOCC4)ncn32)s1
CC50 at 20 h [1]: 100 µM
Activity (Vaccinia virus [4]): inactive
EC50 (Vaccinia virus [2]): 25 µM
EC50 (Vaccinia virus [5]): 23 µM

CC(C)c1ccc(C2Nc3ccc(C(=O)O)cc3C3C=CCC32)cc1 (centres undefined)
CC50 at 20 h [1]: > 200 µM
EC50 (Vaccinia virus [2]): 100 µM
IC50 (Vaccinia virus [3]): 100 µM

O=C1/C(=C/c2ccc(Br)o2)CC/C1=C\c1ccc(Br)o1
CC50 at 20 h [1]: > 200 µM
IC50 (Vaccinia virus [3]): 95 µM

N=C(N)Nc1nc(-c2ccccc2)c2ccccc2n1
CC50 at 20 h [1]: 49 µM
EC50 (Vaccinia virus [2]): 50 µM
IC50 (Vaccinia virus [3]): 21 µM

COc1ccc(Nc2nc(N3CCN(C)CC3)nc3ccccc23)c(OC)c1
CC50 at 20 h [1]: 192 µM
Activity (Vaccinia virus [4]): inactive
EC50 (Vaccinia virus [2]): 40 µM
EC50 (Vaccinia virus [5]): 18 µM

COC(=O)c1c(NC(=O)c2ccc(OC)cc2)sc2c1CCN(C(C)C)C2
CC50 at 20 h [1]: 87 µM
Activity (Vaccinia virus [4]): inactive
EC50 (Vaccinia virus [2]): 25 µM
EC50 (Vaccinia virus [5]): 40 µM

CN(C)CCCNc1c2c(nc3ccccc13)CCC2
CC50 at 20 h [1]: 172 µM
EC50 (Vaccinia virus [2]): 50 µM
IC50 (Vaccinia virus [3]): 32 µM

CC1=NN(c2cccc(C(=O)O)c2)C(=O)/C1=C\c1ccc(-c2cccc(Cl)c2C)o1
CC50 at 20 h [1]: > 200 µM
EC50 (Vaccinia virus [2]): 50 µM
IC50 (Vaccinia virus [3]): 14 µM

C=C1C(C(=O)NCc2ccco2)C1C(=O)NCc1ccco1 (centres undefined)
CC50 at 20 h [1]: > 200 µM
IC50 (Vaccinia virus [3]): 272 µM

COc1ccc(Nc2cc(C(F)(F)F)ccc2Cl)c(C(=O)O)c1
CC50 at 20 h [1]: > 200 µM
EC50 (Vaccinia virus [2]): 100 µM
IC50 (Vaccinia virus [3]): 29 µM

S=c1nc(-c2ccco2)c2c(=S)[nH]c(=S)[nH]c2[nH]1
CC50 at 20 h [1]: > 200 µM
IC50 (Vaccinia virus [3]): 142 µM

O=C1N=C(Nc2cccc(C(=O)O)c2)S/C1=C\c1ccc(-c2ccc(C(=O)O)cc2)o1
CC50 at 20 h [1]: > 200 µM
IC50 (Vaccinia virus [3]): 30 µM

c1ccc2nc3c(nc2c1)c1ccccc1n3CCN1CCOCC1
CC50 at 20 h [1]: 72 µM
EC50 (Vaccinia virus [2]): 30 µM
IC50 (Vaccinia virus [3]): 28 µM

CN(c1ccccc1C(=O)O)S(=O)(=O)c1ccc2c3c(cccc13)C(=O)N2
CC50 at 20 h [1]: > 200 µM
IC50 (Vaccinia virus [3]): 75 µM

Cc1c(C)n(CCN(C)C)c2ccc(C(=O)OCCN(C)C)cc12 [AMINDOCATE]
CC50 at 20 h [1]: > 200 µM
EC50 (Vaccinia virus [2]): 75 µM
IC50 (Vaccinia virus [3]): 26 µM
